Tests used:
Mus musculus [1] = assay: […] anticancer activity against B6D2F-1 mice bearing P388 leukemia measured by the average weight change(g) after day 11 at an intravenous dose of 18(mg/kg).; type: functional
How it was run: (§1)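 Male B6D2F1 mice (8 weeks old, 20–25 g) were implanted iv on day 0 with P388/0 ascites cells (0.2 mL; ascites:saline 1.10), which grew in the liver. Drug was given iv via the tail vein, Q2Dx5, on days 1, 3, 5, 7 and 9. Groups had 4–5 mice. Day 1 value is mean body weight; later days are weight change.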

Mus musculus [2] = assay: […] anticancer activity against 5 B6D2F-1 mice bearing P388 leukemia measured by the toxicity death at an intravenous dose of 18(mg/kg).; type: organism-based; settings: in vivo
How it was run: (§2)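 Male B6D2F1 mice, 8 weeks old, 20–25 g. P388/0 ascites cells (0.2 mL, ascites:saline 1.10) were implanted iv on day 0, and the tumor grew in the liver. Drug was given iv by tail vein on days 1, 3, 5, 7 and 9 (Q2Dx5), with 4–5 mice per group. Survival time was scored as 8 a.m. (0.0), 1 p.m. (0.25) or 5 p.m. (0.5) deaths. %ILS was averaged against untreated controls, and toxic deaths were counted.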

Mus musculus [3] = assay: […] anticancer activity against B6D2F-1 mice bearing P388 leukemia measured by the average weight change(g) after day 11 at an intravenous dose of 24(mg/kg).; type: functional; how it was run: as §1
Mus musculus [4] = assay: […] anticancer activity against B6D2F-1 mice bearing P388 leukemia measured by the Average survival time(day+/-SD) at an intravenous dose of 24(mg/kg).; type: functional; how it was run: as §2
Mus musculus [5] = assay: […] anticancer activity against B6D2F-1 mice bearing P388 leukemia measured by the increase in lifespan(%) at an intravenous dose of 24(mg/kg).; type: functional; how it was run: as §2
HL-60 = assay: In vitro inhibition of human leukemic HL-60 cell growth in culture; type: functional, cell-based
How it was run: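 HL-60 cells were seeded at 5×10^4 cells/mL in RPMI 1640 with 10% heat-inactivated FBS, penicillin and streptomycin, at 37 °C in 5% CO2. Cells were exposed for 72 h to six or seven drug concentrations, run in duplicate. Viability was read by XTT-tetrazolium microculture absorbance, and IC50 was derived from median-effect plot analysis.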

Mus musculus [6] = assay: […] anticancer activity against B6D2F-1 mice bearing P388 leukemia measured by the average weight change(g) after day 11 at an intravenous dose of 12(mg/kg).; type: functional; how it was run: as §1
Mus musculus [7] = assay: […] anticancer activity against B6D2F-1 mice bearing P388 leukemia measured by the average survival time(day+/-SD) at an intravenous dose of 12(mg/kg)..; type: functional; how it was run: as §2
Mus musculus [8] = assay: […] anticancer activity against B6D2F-1 mice bearing P388 leukemia measured by the average body weight(g) after day 1 at an intravenous dose of 12(mg/kg).
Mus musculus [9] = assay: […] anticancer activity against B6D2F-1 mice bearing P388 leukemia measured by the average weight change(g) after day 7 at an intravenous dose of 24(mg/kg).; type: functional; how it was run: as §1
Mus musculus [10] = assay: […] anticancer activity against 5 4 B6D2F-1 mice bearing P388 leukemia measured by the toxicity death at an intravenous dose of 24(mg/kg).; type: organism-based; settings: in vivo; how it was run: as §2
Mus musculus [11] = assay: […] anticancer activity against B6D2F-1 mice bearing P388 leukemia measured by the average weight change(g) after day 9 at an intravenous dose of 12(mg/kg).; type: functional
How it was run: (§3)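 Male B6D2F1 mice (8 weeks old, 20–25 g) were implanted iv on day 0 with P388/0 ascites cells (0.2 mL; ascites:saline = 1.10). Tumor grew in the liver. Drug was given iv via the tail vein, Q2Dx5, on days 1, 3, 5, 7 and 9. Body weight was recorded on days 1, 7, 9 and 11 and reported as the average change (g).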

Mus musculus [12] = assay: […] anticancer activity against B6D2F-1 mice bearing P388 leukemia measured by the Average survival time(day+/-SD) at an intravenous dose of 18(mg/kg).; type: functional; how it was run: as §2
Mus musculus [13] = assay: […] anticancer activity against B6D2F-1 mice bearing P388 leukemia measured by the increase in lifespan(%) at an intravenous dose of 18(mg/kg).; type: functional; how it was run: as §2
Mus musculus [14] = assay: […] anticancer activity against B6D2F-1 mice bearing P388 leukemia measured by the average weight change(g) after day 7 at an intravenous dose of 12(mg/kg).; type: functional; how it was run: as §1
Mus musculus [15] = assay: […] anticancer activity against B6D2F-1 mice bearing P388 leukemia measured by the average body weight(g) after day 1 at an intravenous dose of 18(mg/kg).
Mus musculus [16] = assay: […] anticancer activity against B6D2F-1 mice bearing P388 leukemia measured by the average body weight(g) after day 1 at an intravenous dose of 24(mg/kg).
Mus musculus [17] = assay: […] anticancer activity against B6D2F-1 mice bearing P388 leukemia measured by the average weight change(g) after day 7 at an intravenous dose of 18(mg/kg).; type: functional; how it was run: as §1
Mus musculus [18] = assay: […] anticancer activity against B6D2F-1 mice bearing P388 leukemia measured by the average weight change(g) after day 9 at an intravenous dose of 24(mg/kg).; type: functional; how it was run: as §3
Mus musculus [19] = assay: […] anticancer activity against B6D2F-1 mice bearing P388 leukemia measured by the increase in lifespan(%) at an intravenous dose of 12(mg/kg)..; type: functional; how it was run: as §2
Mus musculus [20] = assay: […] anticancer activity against 5 B6D2F-1 mice bearing P388 leukemia measured by the toxicity death at an intravenous dose of 12(mg/kg)..; type: organism-based; settings: in vivo; how it was run: as §2
Mus musculus [21] = assay: […] anticancer activity against B6D2F-1 mice bearing P388 leukemia measured by the average weight change(g) after day 9 at an intravenous dose of 18(mg/kg).; type: functional; how it was run: as §3
Mus musculus [22] = assay: […] anticancer activity against B6D2F-1 mice bearing P388 leukemia measured by the average body weight(g) after day 1 at an intravenous dose of 3(mg/kg).
Mus musculus [23] = assay: […] anticancer activity against B6D2F-1 mice bearing P388 leukemia measured by the increase in lifespan(%) at an intravenous dose of 3(mg/kg)..; type: functional; how it was run: as §2
Mus musculus [24] = assay: […] anticancer activity against B6D2F-1 mice bearing P388 leukemia measured by the average weight change(g) after day 11 at an intravenous dose of 4(mg/kg).; type: functional; how it was run: as §1
Mus musculus [25] = assay: […] anticancer activity against B6D2F-1 mice bearing P388 leukemia measured by the average weight change(g) after day 11 at an intravenous dose of 3(mg/kg).; type: functional; how it was run: as §1
Mus musculus [26] = assay: […] anticancer activity against B6D2F-1 mice bearing P388 leukemia measured by the average survival time(day+/-SD) at an intravenous dose of 3(mg/kg)..; type: functional; how it was run: as §2
Mus musculus [27] = assay: […] anticancer activity against B6D2F-1 mice bearing P388 leukemia measured by the average weight change(g) after day 9 at an intravenous dose of 4(mg/kg).; type: functional; how it was run: as §3
Mus musculus [28] = assay: […] anticancer activity against 5 B6D2F-1 mice bearing P388 leukemia measured by the toxicity death at an intravenous dose of 3(mg/kg)..; type: organism-based; settings: in vivo; how it was run: as §2
Mus musculus [29] = assay: […] anticancer activity against B6D2F-1 mice bearing P388 leukemia measured by the increase in lifespan(%) at an intravenous dose of 4(mg/kg).; type: functional; how it was run: as §2
Mus musculus [30] = assay: […] anticancer activity against 5 B6D2F-1 mice bearing P388 leukemia measured by the toxicity death at an intravenous dose of 4(mg/kg).; type: organism-based; settings: in vivo; how it was run: as §2
Mus musculus [31] = assay: […] anticancer activity against B6D2F-1 mice bearing P388 leukemia measured by the average weight change(g) after day 7 at an intravenous dose of 4(mg/kg).; type: functional; how it was run: as §3
Mus musculus [32] = assay: […] anticancer activity against B6D2F-1 mice bearing P388 leukemia measured by the average weight change(g) after day 7 at an intravenous dose of 3(mg/kg).; type: functional; how it was run: as §3
Mus musculus [33] = assay: […] anticancer activity against B6D2F-1 mice bearing P388 leukemia measured by the Average survival time(day+/-SD) at an intravenous dose of 4(mg/kg).; type: functional; how it was run: as §2
Mus musculus [34] = assay: […] anticancer activity against B6D2F-1 mice bearing P388 leukemia measured by the average body weight(g) after day 1 at an intravenous dose of 4(mg/kg).

## CC(C)(C)OC(=O)Nc1cc(CO)cc(Nc2c3ccccc3nc3ccccc23)c1
Mus musculus [1]
  Average weight change: -1.6 g
Mus musculus [2]
  Toxicity related death: 0
Mus musculus [3]
  Average weight change: -1.8 g
Mus musculus [4]
  Average survival: 21 days
Mus musculus [5]
  Increase in life-span: 228%
HL-60
  IC50: 0.024 µM
Mus musculus [6]
  Average weight change: 0.3 g
Mus musculus [7]
  Average survival: 18 days
Mus musculus [8]
  Body weight: 23.1 g
Mus musculus [9]
  Average weight change: -1.4 g
Mus musculus [10]
  Toxicity related death: 2
Mus musculus [11]
  Average weight change: -0.7 g
Mus musculus [12]
  Average survival: 22.1 days
Mus musculus [13]
  Increase in life-span: 245%
Mus musculus [14]
  Average weight change: -0.1 g
Mus musculus [15]
  Body weight: 23.9 g
Mus musculus [16]
  Body weight: 22.3 g
Mus musculus [17]
  Average weight change: -1.3 g
Mus musculus [18]
  Average weight change: -1.4 g
Mus musculus [19]
  Increase in life-span: 181%
Mus musculus [20]
  Toxicity related death: 0
Mus musculus [21]
  Average weight change: -1.2 g

## CN(C)CCNC(=O)c1cccc2c(Nc3cc(N)cc(CO)c3)c3ccccc3nc12
HL-60
  IC50: 0.13 µM

## COC(=O)Nc1cc(CO)cc(Nc2c3ccccc3nc3ccccc23)c1
HL-60
  IC50: 0.0085 µM

## COc1cccc2c1C(=O)c1c(O)c3c(c(O)c1C2=O)C[C@@](O)(C(=O)CO)C[C@@H]3O[C@H]1C[C@H](N)[C@H](O)[C@H](C)O1 [DOXORUBICIN]
Mus musculus [22]
  Body weight: 23 g
Mus musculus [23]
  Increase in life-span: 122%
Mus musculus [24]
  Average weight change: -3.2 g
Mus musculus [25]
  Average weight change: -3.6 g
Mus musculus [26]
  Average survival: 14.2 days
Mus musculus [27]
  Average weight change: -1.6 g
Mus musculus [28]
  Toxicity related death: 0
Mus musculus [29]
  Increase in life-span: 328%
Mus musculus [30]
  Toxicity related death: 0
Mus musculus [31]
  Average weight change: -1.4 g
Mus musculus [32]
  Average weight change: -0.4 g
Mus musculus [33]
  Average survival: 27.4 days
Mus musculus [34]
  Body weight: 23.6 g

## CCCOC(=O)Nc1cc(CO)cc(Nc2c3ccccc3nc3ccccc23)c1
HL-60
  IC50: 0.008 µM

## COc1cccc2c(Nc3cc(N)cc(CO)c3)c3ccccc3nc12
HL-60
  IC50: 0.011 µM

## CNC(=O)c1cccc2c(Nc3cc(N)cc(CO)c3)c3cccc(C)c3nc12
HL-60
  IC50: 0.093 µM

## CNC(=O)c1cccc2c(Nc3cc(N)cc(CO)c3)c3ccccc3nc12
HL-60
  IC50: 0.29 µM

## CCOC(=O)Nc1cc(CO)cc(Nc2c3ccccc3nc3c(C(=O)NC)cccc23)c1
HL-60
  IC50: 0.088 µM

## CCOC(=O)Nc1cc(CO)cc(Nc2c3cccc(OC)c3nc3c(C(=O)NC)cccc23)c1
HL-60
  IC50: 0.032 µM

## CCOC(=O)Nc1cc(CO)cc(Nc2c3ccccc3nc3c(C)cccc23)c1
HL-60
  IC50: 0.0047 µM

## Nc1cc(CO)cc(Nc2c3ccccc3nc3c([N+](=O)[O-])cccc23)c1
HL-60
  IC50: 14 µM

## CC(C)COC(=O)Nc1cc(CO)cc(Nc2c3ccccc3nc3ccccc23)c1
HL-60
  IC50: 0.009 µM

## CCOC(=O)Nc1cc(CO)cc(Nc2c3ccccc3nc3c(C(=O)NCCN(C)C)cccc23)c1
HL-60
  IC50: 0.0057 µM

## CCOC(=O)Nc1cc(CO)cc(Nc2c3ccccc3nc3c([N+](=O)[O-])cccc23)c1
HL-60
  IC50: 3.8 µM

Reference: ChEMBL document CHEMBL1132156, “Synthesis and structure-activity relationships of potential anticancer agents: alkylcarbamates of 3-(9-acridinylamino)-5-hydroxymethylaniline” (J Med Chem, 1999)
